Results gathered from unrelated publications.
Lines come from different studies, so protocols differ.
KIT A829P: Mast/stem cell growth factor receptor Kit (KIT, Homo sapiens, UniProt P10721, A829P)
KIT D816H: Mast/stem cell growth factor receptor Kit (KIT, Homo sapiens, UniProt P10721, D816H)
KIT T670I/V559D: Mast/stem cell growth factor receptor Kit (KIT, Homo sapiens, UniProt P10721, T670I/V559D)
KIT V559D/V654A: Mast/stem cell growth factor receptor Kit (KIT, Homo sapiens, UniProt P10721, V559D/V654A)
KIT: Mast/stem cell growth factor receptor Kit (KIT, Homo sapiens, UniProt P10721)
KIT D816V: Mast/stem cell growth factor receptor Kit (KIT, Homo sapiens, UniProt P10721, D816V)
KIT L576P: Mast/stem cell growth factor receptor Kit (KIT, Homo sapiens, UniProt P10721, L576P)

Structure (SMILES)	target	test	conditions	remaining binding
FC(F)(F)c1ccc2c(c1)nc(-c1cccnc1)n2C1CC1	Mast/stem cell growth factor receptor Kit (KIT, Homo sapiens, UniProt P10721, V559D)	cell-free assay, competition with immobilised ligand	1 µM	100%
C[C@@H]1CCN(c2nccc(-c3cnn4ncccc34)n2)C1	KIT A829P	binding	1 µM	85%
CNC(=O)Nc1ccc2c(c1)[C@@]1(CC2)OC(=O)N(CC(=O)N(Cc2ccc(F)cc2)[C@@H](C)C(F)(F)F)C1=O	KIT D816H	cell-free assay, competition with immobilised ligand	1 µM	70%
CNC(=O)[C@@H]1CC[C@@H](n2c(-c3ccc4cnccc4c3)nc3ccc(C(=O)NCc4cccc(C(N)=O)c4)cc32)C1	KIT T670I/V559D	binding, competition with immobilised ligand	1 µM	100%
C=CC(=O)N1CCC(C(=O)NCC(=O)N2CCN(c3nc(-c4cnc(N)nc4C(F)F)nc(N4CCOCC4)n3)CC2)CC1	KIT V559D/V654A	binding, competition with immobilised ligand	1 µM	100%
c1cncc(-c2cccc(Nc3nccc(NC4CCCCC4)n3)c2)c1	KIT T670I/V559D	binding, competition with immobilised ligand	10 µM	29%
O=C(NC[C@@H]1[C@H]2CN(C(=O)OCc3cc(C(F)(F)F)cc(C(F)(F)F)c3)C[C@@H]12)c1ccc2[nH]nnc2c1	KIT	cell-free assay, competition with immobilised ligand	1 µM	89%
CN(CCCC(F)(F)F)c1nccc(-c2cnn3ncccc23)n1	KIT T670I/V559D	binding	1 µM	100%
O=C(NCCCN1CCOCC1)c1ccc(Nc2nccc(-c3cc4ccccc4s3)n2)cc1	KIT D816V	binding, competition with immobilised ligand	1 µM	16%
c1cnn2ncc(-c3ccnc(N4CCC45COC5)n3)c2c1	KIT D816H	binding	1 µM	80%
O=C(Nc1c[nH]nc1C(=O)NC1CCNCC1)c1cc(F)cc(F)c1	KIT A829P	binding, competition with immobilised ligand	1 µM	92%
NS(=O)(=O)c1cc(NC(=O)Cc2ccccc2)ccc1Oc1cccc(Cl)c1	KIT L576P	cell-free assay, competition with immobilised ligand	1 µM	78%
COc1cnc(Nc2cccc(S(N)(=O)=O)c2)nc1N1CCN(c2ccccc2)CC1	KIT	binding, competition with immobilised ligand	1 µM	93%
O=C(NCCCN1CCOCC1)c1ccc(Nc2ncc(Cl)c(-c3ccc(Cl)s3)n2)cc1	Mast/stem cell growth factor receptor Kit, autoinhibited (KIT, Homo sapiens, UniProt P10721)	binding, competition with immobilised ligand	1 µM	31%
COc1ccnn2ncc(-c3ccnc(N(C)C)n3)c12	KIT D816V	binding	1 µM	100%
CCN1CCN(Cc2ccc(C(=O)Nc3ccc(C)c(Oc4ccc5c(c4)CC(=O)N5)c3)cc2C(F)(F)F)CC1	KIT D816H	binding, competition with immobilised ligand	1 µM	100%
CN(C)c1ncc(F)c(-c2cnn3ncccc23)n1	KIT V559D/V654A	binding	1 µM	68%
COc1ccc2cc(OCC3(C(=O)O)CN(C(=O)c4ccc(F)cc4)C3)ccc2c1	KIT L576P	cell-free assay, competition with immobilised ligand	1 µM	100%
O=C(c1ccc(Nc2nccc(-c3cc4ccccc4s3)n2)cc1)N1CCC(N2CCCC2)CC1	KIT L576P	binding, competition with immobilised ligand	1 µM	8.6%
CN([C@@H]1CCc2c(CC(=O)O)c3ccccc3n2C1)S(=O)(=O)c1ccc(F)cc1	KIT T670I/V559D	cell-free assay, competition with immobilised ligand	1 µM	100%
N[C@H]1CCN(c2nccc(-c3cnn4ncccc34)n2)C1	KIT D816V	binding	1 µM	87%
